According to ChEMBL document CHEMBL1140862, “Berberine analogues as a novel class of the low-density-lipoprotein receptor up-regulators: synthesis, structure-activity relationships, and cholesterol-lowering efficacy” (J Med Chem, 2009):
Active and inactive are the calls of the source. The rule behind the calls is not given here.

What was measured:
[1] = system: HepG2; experiment: Induction of LDLR mRNA expression in human HepG2 cells after 12 hrs by RT-PCR assay relative to untreated control; assay type: functional
Procedure, shortened: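 HepG2 cells kept in RPMI-1640 with 10% FBS, moved 24 h before dosing to 10% LPDS, then at ~80% confluence to RPMI-1640 with 0.5% LPDS plus compound (5.0 µg/mL in table; concentrations as indicated in figure), 12 h, 37 °C. Total RNA reverse-transcribed, TaqMan real-time PCR, comparative CT method with GAPDH reference; fold of untreated cells (=1); mean of three experiments.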

[2] = system: Rattus norvegicus; experiment: Reduction of blood low density lipoprotein cholesterol level in hyperlipidemic Sprague-Dawley rat at 100 mg/kg, po daily twice for 30 days relative to control; assay type: functional; parameters: scale not given: the % may be the effect or the level left
Procedure, shortened: (§1)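 Male Sprague-Dawley rats on HFHC diet 8 weeks, then saline suspension by gavage at 100 (mg/kg)/day, twice daily, 30 days (n = 8; untreated HFHC n = 6; normal-diet controls). Fasted tail-snip blood at end point; total cholesterol and LDL-c by commercial kits; percent reduction versus untreated HFHC control; mean ± SEM.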

[3] = system: Rattus norvegicus; experiment: Induction of LDLR mRNA expression in hyperlipidemic Sprague-Dawley rat liver at 300 mg/kg, po daily twice for 17 days by RT-PCR relative to control; assay type: functional
Procedure, shortened: (§2)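 Hyperlipidemic male Sprague-Dawley rats (HFHC diet 8 weeks) untreated (n = 6) or gavaged twice daily with saline suspension at 100 or 300 (mg/kg)/day (n = 8 each) for 17 days. Liver total RNA, real-time RT-PCR for LDLR, GAPDH-normalized, fold of HFHC group (=1); mean ± SE, one-way ANOVA.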

[4] = system: Mus musculus; experiment: Acute toxicity in Kunming mouse assessed as liver damage upto 5000 mg/kg, po after 14 days by hematoxylin and eosin staining; assay type: organism-based; parameters: dose 5000 mg/kg, route oral; conditions: in vivo, 336 h
Procedure, shortened: (§3)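 Male Kunming mice (19 ± 1 g), six per group, given a single oral dose of saline (control) or compound at 250, 1000 or 5000 mg/kg. Animals weighed daily and monitored 14 days. Then sacrificed; liver, kidney, heart, lung, brain and colon fixed in 10% formaldehyde at room temperature and examined by H&E histology.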

[5] = system: Rattus norvegicus; experiment: Induction of LDLR mRNA expression in hyperlipidemic Sprague-Dawley rat liver at 100 mg/kg, po daily twice for 30 days by RT-PCR relative to control; assay type: functional
Procedure, shortened: (§4)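 Male Sprague-Dawley rats (180 ± 10 g) fed HFHC diet (2% cholesterol, 10% yolk powder, 15% lard, 0.2% sodium cholate) 8 weeks, then gavaged with compound suspended in saline, 100 (mg/kg)/day, twice daily, 30 days (n = 8; untreated n = 6). Liver RNA, TaqMan real-time RT-PCR, comparative CT with GAPDH; fold of untreated HFHC control.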

[6] = system: Rattus norvegicus; experiment: Reduction of blood low density lipoprotein cholesterol level in hyperlipidemic Sprague-Dawley rat at 100 mg/kg, po daily twice for 17 days relative to control; assay type: functional; parameters: scale not given: the % may be the effect or the level left
Procedure, shortened: (§5)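 Hyperlipidemic Sprague-Dawley rats (HFHC diet 8 weeks) untreated (n = 6) or gavaged twice daily with saline suspension at 100 or 300 (mg/kg)/day (n = 8 each) for 17 days; fasted tail-snip blood at end point; total cholesterol and LDL-c by commercial kits, relative to untreated control.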

[7] = system: Mus musculus; experiment: Reduction of blood low density lipoprotein cholesterol level in hyperlipidemic C57BL/6J mouse at 100 mg/kg, po daily twice for 21 days relative to control; assay type: functional; parameters: scale not given: the % may be the effect or the level left
Procedure, shortened: (§6)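 Male C57BL/6J mice fed HFHC diet 8 weeks, then gavaged twice daily (0.2 mL saline suspension) at 100 (mg/kg)/day for 21 days (n = 8; untreated n = 6). Fasted tail-snip blood; total cholesterol and LDL-c by commercial kits relative to untreated control.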

[8] = system: Rattus norvegicus; experiment: Induction of LDLR mRNA expression in hyperlipidemic Sprague-Dawley rat liver at 100 mg/kg, po daily twice for 17 days by RT-PCR relative to control; assay type: functional, organism-based; parameters: dose 100 mg/kg; procedure, shortened: as §2
[9] = system: Mus musculus; experiment: Acute toxicity in Kunming mouse assessed as heart damage upto 5000 mg/kg, po after 14 days by hematoxylin and eosin staining; assay type: organism-based; parameters: dose 5000 mg/kg, route oral; conditions: in vivo, 336 h; procedure, shortened: as §3
[10] = system: Mus musculus; experiment: Acute toxicity in Kunming mouse assessed as brain damage upto 5000 mg/kg, po after 14 days by hematoxylin and eosin staining; assay type: organism-based; parameters: dose 5000 mg/kg, route oral; conditions: in vivo, 336 h; procedure, shortened: as §3
[11] = system: Rattus norvegicus; experiment: Reduction of blood cholesterol level in hyperlipidemic Sprague-Dawley rat at 300 mg/kg, po daily twice for 17 days relative to control; assay type: functional; parameters: scale not given: the % may be the effect or the level left; procedure, shortened: as §5
[12] = system: Rattus norvegicus; experiment: Reduction of blood low density lipoprotein cholesterol level in hyperlipidemic Sprague-Dawley rat at 100 mg/kg, po daily twice; assay type: functional, organism-based; parameters: dose 100 mg/kg; conditions: TDE = time-dependent effect
[13] = system: Mus musculus; experiment: Induction of LDLR mRNA expression in hyperlipidemic C57BL/6J mouse liver at 100 mg/kg, po daily twice for 21 days by RT-PCR relative to control; assay type: functional
Procedure, shortened: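 Male C57BL/6J mice (21 ± 2 g) fed HFHC diet 8 weeks, then gavaged twice daily with saline suspension at 100 (mg/kg)/day for 21 days (n = 8; untreated n = 6). Liver LDLR mRNA by TaqMan real-time RT-PCR, comparative CT with GAPDH, relative to untreated control.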

[14] = system: Mus musculus; experiment: Acute toxicity in Kunming mouse assessed as change in body weight at 1000 mg/kg, po; assay type: organism-based; parameters: dose 1000 mg/kg, route oral; conditions: in vivo; procedure, shortened: as §3
[15] = system: Mus musculus; experiment: Acute toxicity in Kunming mouse assessed as change in body weight at 250 mg/kg, po; assay type: organism-based; parameters: dose 250 mg/kg, route oral; conditions: in vivo; procedure, shortened: as §3
[16] = system: Rattus norvegicus; experiment: Reduction of blood cholesterol level in hyperlipidemic Sprague-Dawley rat at 100 mg/kg, po daily twice for 17 days relative to control; assay type: functional; parameters: scale not given: the % may be the effect or the level left; procedure, shortened: as §5
[17] = system: Mus musculus; experiment: Acute toxicity in Kunming mouse assessed as kidney damage upto 5000 mg/kg, po after 14 days by hematoxylin and eosin staining; assay type: organism-based; parameters: dose 5000 mg/kg, route oral; conditions: in vivo, 336 h; procedure, shortened: as §3
[18] = system: Rattus norvegicus; experiment: Induction of HMG-CoA reductase mRNA expression in hyperlipidemic Sprague-Dawley rat liver at 100 mg/kg, po daily twice for 30 days by RT-PCR; assay type: functional, organism-based; parameters: dose 100 mg/kg; procedure, shortened: as §4
[19] = system: Rattus norvegicus; experiment: Toxicity in hyperlipidemic Sprague-Dawley rat assessed as liver and kidney function abnormalities at 100 mg/kg, po daily twice for 30 days; assay type: organism-based; parameters: dose 100 mg/kg, route oral; conditions: in vivo, 720 h
Procedure, shortened: (§7)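 Hyperlipidemic Sprague-Dawley rats (HFHC diet 8 weeks) gavaged with saline suspension, 100 (mg/kg)/day twice daily, 30 days. Body weight and food intake monitored; fasted blood before and after treatment assayed with commercial kits for AST, ALT, BUN and creatinine; mean and sd.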

[20] = system: Rattus norvegicus; experiment: Reduction of blood low density lipoprotein cholesterol level in hyperlipidemic Sprague-Dawley rat at 300 mg/kg, po daily twice for 17 days relative to control; assay type: functional; parameters: scale not given: the % may be the effect or the level left; procedure, shortened: as §5
[21] = system: Rattus norvegicus; experiment: Toxicity in hyperlipidemic Sprague-Dawley rat assessed as food intake reduction at 100 mg/kg, po daily twice for 30 days; assay type: organism-based; parameters: dose 100 mg/kg, route oral; conditions: in vivo, 720 h; procedure, shortened: as §7
[22] = system: Mus musculus; experiment: Reduction of blood cholesterol level in hyperlipidemic C57BL/6J mouse at 100 mg/kg, po daily twice for 21 days relative to control; assay type: functional; parameters: scale not given: the % may be the effect or the level left; procedure, shortened: as §6
[23] = system: Rattus norvegicus; experiment: Toxicity in hyperlipidemic Sprague-Dawley rat assessed as weight loss at 100 mg/kg, po daily twice for 30 days; assay type: organism-based; parameters: dose 100 mg/kg, route oral; conditions: in vivo, 720 h; procedure, shortened: as §7
[24] = system: HepG2; experiment: Induction of LDLR protein expression in human HepG2 cells at 10 ug/mL after 12 hrs by flow cytometry; assay type: functional, cell-based
Procedure, shortened: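 HepG2 cells in LPDS medium treated 12 h with 10 µg/mL compound, detached, fixed in 2% paraformaldehyde at 4 °C overnight, blocked, stained on ice 1 h with rabbit polyclonal anti-LDLR (1:25), then FITC goat anti-rabbit IgG (1:50) 30 min; normal rabbit IgG background control; cell-surface fluorescence by flow cytometry.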

[25] = system: Mus musculus; experiment: Acute toxicity in po dosed Kunming mouse assessed as lung damage upto 5000 mg/kg, po after 14 days by hematoxylin and eosin staining; assay type: organism-based; parameters: dose 5000 mg/kg, route oral; conditions: in vivo, 336 h; procedure, shortened: as §3
[26] = system: Rattus norvegicus; experiment: Reduction of blood cholesterol level in hyperlipidemic Sprague-Dawley rat at 100 mg/kg, po daily twice for 30 days relative to control; assay type: functional; parameters: scale not given: the % may be the effect or the level left; procedure, shortened: as §1
[27] = system: Rattus norvegicus; experiment: Reduction of blood cholesterol level in hyperlipidemic Sprague-Dawley rat at 100 mg/kg, po daily twice; assay type: functional, organism-based; parameters: dose 100 mg/kg; conditions: TDE = time-dependent effect
[28] = system: Mus musculus; experiment: Acute toxicity in Kunming mouse assessed as colon damage upto 5000 mg/kg, po after 14 days by hematoxylin and eosin staining; assay type: organism-based; parameters: dose 5000 mg/kg, route oral; conditions: in vivo, 336 h; procedure, shortened: as §3
[29] = system: Mus musculus; experiment: Acute toxicity in po dosed Kunming mouse after 14 days; assay type: organism-based; conditions: in vivo, 336 h; procedure, shortened: as §3

## CCOC(=O)C[N+]12CCc3cc4c(cc3C1Cc1cc(OC)c(OC)cc1C2)OCO4.[Br-] (stereo not given)
[1]
  fold change (FC): 1

## COc1cc2c[n+]3c(c(Cc4ccccc4)c2cc1OC)-c1cc2c(cc1CC3)OCO2.[Br-]
[1]
  fold change (FC): 1

## CCCCCCc1c2[n+](cc3c(OC)c(OC)ccc13)CCc1cc3c(cc1-2)OCO3.[Cl-]
[1]
  fold change (FC): 1

## COc1ccc2c(Cc3ccccc3)c3[n+](cc2c1OC)CCc1cc2c(cc1-3)OCO2.[Br-]
[1]
  fold change (FC): 1.4

## COc1cc2c[n+]3c(c(C)c2cc1OC)-c1cc2c(cc1CC3)OCO2.[Cl-]
[1]
  fold change (FC): 0.9

## COc1cc2cc3[n+](cc2cc1OC)CCc1cc2c(cc1-3)OCO2.[Cl-] [PSEUDOBERBERINE]
[2]
  Activity: 49.4%
[3]
  fold change (FC): 4.8
[4]
  Activity: Non-toxic
[5]
  fold change (FC): 2.9
[6]
  Activity: 31%
[7]
  Activity: 39%
[8]
  Activity: Active
[9]
  Activity: Non-toxic
[10]
  Activity: Non-toxic
[11]
  Activity: 46.3%
[12]
  Activity: tde
[1]
  fold change (FC): 3.5
[13]
  fold change (FC): 3.2
[14]
  Activity: Non-toxic
[15]
  Activity: Non-toxic
[16]
  Activity: 28.5%
[17]
  Activity: Non-toxic
[18]
  Activity: inactive
[19]
  Activity: Non-toxic
[20]
  Activity: 53.6%
[21]
  Activity: Non-toxic
[22]
  Activity: 29.7%
[23]
  Activity: Non-toxic
[24]
  Activity: Active
[25]
  Activity: Non-toxic
[26]
  Activity: 42.6%
[27]
  Activity: tde
[28]
  Activity: Non-toxic
[29]
  Activity: Non-toxic

## COc1ccc2c(c1OC)CN1CCc3cc4c(cc3[C@@H]1C2)OCO4 [CANADINE]
[1]
  fold change (FC): 1
